Four compounds from ChEMBL document CHEMBL3576820, “Discovery of benzimidazole oxazolidinediones as novel and selective nonsteroidal mineralocorticoid receptor antagonists” (ACS Med Chem Lett, 2015) can be followed below.

Active and inactive are the calls of the source. The calls are words filed in the database; no cut-off is given here.

Usually fraction unbound stands for free concentration divided by total concentration. Low readings indicate little free substance, high ones much free substance. For orientation: IC50 means the point on the concentration scale where inhibition reaches its midpoint.

Estrogen receptor beta, sequence (Q92731 whole entry): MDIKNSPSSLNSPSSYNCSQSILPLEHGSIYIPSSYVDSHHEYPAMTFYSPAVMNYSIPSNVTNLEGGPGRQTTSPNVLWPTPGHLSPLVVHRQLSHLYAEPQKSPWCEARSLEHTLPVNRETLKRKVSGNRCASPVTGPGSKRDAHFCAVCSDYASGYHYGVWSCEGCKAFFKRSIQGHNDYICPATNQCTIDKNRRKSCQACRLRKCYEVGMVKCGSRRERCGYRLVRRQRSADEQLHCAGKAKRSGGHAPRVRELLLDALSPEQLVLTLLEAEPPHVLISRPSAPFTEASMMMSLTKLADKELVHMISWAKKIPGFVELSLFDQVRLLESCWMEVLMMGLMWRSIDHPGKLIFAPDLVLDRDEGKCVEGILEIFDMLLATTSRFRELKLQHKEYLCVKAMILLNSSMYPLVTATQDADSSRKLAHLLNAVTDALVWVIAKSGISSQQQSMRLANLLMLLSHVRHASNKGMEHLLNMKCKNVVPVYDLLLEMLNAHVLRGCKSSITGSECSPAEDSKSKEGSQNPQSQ

Test system in the first series: not listed separately
The experiment in a line: Fraction unbound in 10% human plasma. Type of series: ADME, cell-free. The conditions noted are these: 10% plasma. Put shortly: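 Free fraction measured in the presence of 10% plasma (human or rat), taken as correlating with the free fraction in whole plasma.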
Take `C[C@H](c1ccc(F)cc1)N1C(=O)O[C@](Cc2ccccc2)(c2nc3cc(-c4cc[nH]n4)ccc3[nH]2)C1=O`: the fraction unbound was found to be 0.04.
The same measure, in the same setting: in the case of `C[C@H](c1ccc(F)cc1)N1C(=O)O[C@](Cc2ccccc2)(c2nc3cc(N4CCOCC4)ccc3[nH]2)C1=O` it was 0.093; in that of `C[C@H](c1ccc(F)cc1)N1C(=O)O[C@](Cc2ccccc2)(c2nc3cc(-c4cccnc4)ccc3[nH]2)C1=O`, 0.002.

Test system in a further series: not listed separately
The series can be described thus: Volume of distribution at steady state in Wistar han rat at 2 mg/kg, po and 1 mg/kg, iv. The conditions noted are these: in vivo, read-out: Vdss. It counts as ADME, organism-based. Put shortly: (§1)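 Wistar Han rats. IV dose 1 mg/kg in DMSO/PEG200/water (10:60:30), n=2. Oral dose 2 mg/kg in imwitor/tween (1:1) by gavage, n=3. Values are averages. Derived: F%, plasma clearance, Vdss, terminal half-life and oral AUC normalized to dose.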
Regarding `Cc1nocc1-c1ccc2[nH]c([C@@]3(Cc4ccccc4)OC(=O)N([C@H](C)c4ccc(F)cc4)C3=O)nc2c1`, the Vd was found to be 1.9 L/kg.
As to `C[C@H](c1ccc(F)cc1)N1C(=O)O[C@](Cc2ccccc2)(c2nc3cc(-c4cc[nH]n4)ccc3[nH]2)C1=O`, the Vd was determined as 1.6 L/kg.
Same read-out and setting: for `C[C@H](c1ccc(F)cc1)N1C(=O)O[C@](Cc2ccccc2)(c2nc3cc(N4CCOCC4)ccc3[nH]2)C1=O` the value was 2.3 L/kg; for `C[C@H](c1ccc(F)cc1)N1C(=O)O[C@](Cc2ccccc2)(c2nc3cc(-c4cccnc4)ccc3[nH]2)C1=O`, 5 L/kg.

The next series addresses T1, Progesterone receptor (Homo sapiens) (UniProt P06401).
T1 sequence (whole entry): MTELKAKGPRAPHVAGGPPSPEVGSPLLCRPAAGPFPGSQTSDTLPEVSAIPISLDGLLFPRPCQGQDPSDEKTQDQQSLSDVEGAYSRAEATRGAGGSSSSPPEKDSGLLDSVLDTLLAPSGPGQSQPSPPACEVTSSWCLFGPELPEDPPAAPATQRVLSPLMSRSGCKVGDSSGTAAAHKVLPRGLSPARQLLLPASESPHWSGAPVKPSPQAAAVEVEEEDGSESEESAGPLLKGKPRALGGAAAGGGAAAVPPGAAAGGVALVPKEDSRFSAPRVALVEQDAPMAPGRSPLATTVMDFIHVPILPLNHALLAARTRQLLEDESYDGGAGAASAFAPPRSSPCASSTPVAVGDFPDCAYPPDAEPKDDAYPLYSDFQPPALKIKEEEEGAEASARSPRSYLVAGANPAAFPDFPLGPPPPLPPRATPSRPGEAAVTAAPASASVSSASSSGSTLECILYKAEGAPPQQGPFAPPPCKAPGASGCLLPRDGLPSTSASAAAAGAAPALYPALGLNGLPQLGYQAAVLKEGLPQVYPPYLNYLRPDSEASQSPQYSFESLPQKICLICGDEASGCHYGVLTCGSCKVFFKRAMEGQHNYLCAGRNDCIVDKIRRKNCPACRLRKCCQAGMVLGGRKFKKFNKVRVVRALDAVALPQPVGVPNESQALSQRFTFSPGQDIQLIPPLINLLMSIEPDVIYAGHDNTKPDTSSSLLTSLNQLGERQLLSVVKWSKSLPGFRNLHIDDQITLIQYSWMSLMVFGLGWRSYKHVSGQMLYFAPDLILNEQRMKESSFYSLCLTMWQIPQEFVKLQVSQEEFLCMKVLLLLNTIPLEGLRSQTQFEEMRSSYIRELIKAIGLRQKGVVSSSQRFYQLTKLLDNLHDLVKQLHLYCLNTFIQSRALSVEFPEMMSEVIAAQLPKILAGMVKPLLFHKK
The series can be described thus: Agonist activity at human progesterone receptor beta by cell-based assay.
Settings: not given
Regarding `Cc1nocc1-c1ccc2[nH]c([C@@]3(Cc4ccccc4)OC(=O)N([C@H](C)c4ccc(F)cc4)C3=O)nc2c1`, the outcome was inactive.
Consider `C[C@H](c1ccc(F)cc1)N1C(=O)O[C@](Cc2ccccc2)(c2nc3cc(-c4cc[nH]n4)ccc3[nH]2)C1=O`, for which the outcome was inactive.
On to `C[C@H](c1ccc(F)cc1)N1C(=O)O[C@](Cc2ccccc2)(c2nc3cc(N4CCOCC4)ccc3[nH]2)C1=O`, for which the outcome was inactive.
On the same count and under the same terms, in the case of `C[C@H](c1ccc(F)cc1)N1C(=O)O[C@](Cc2ccccc2)(c2nc3cc(-c4cccnc4)ccc3[nH]2)C1=O` it was “inactive”.

A further series concerns the target Estrogen receptor beta (Homo sapiens, UniProt Q92731). The series can be described thus: Antagonist activity at human estrogen receptor beta assessed as inhibition of agonist-induced protein interaction with steroid receptor co-activator peptide by cell-based reporter gene assay.
Settings: not given
(In a reporter assay the amount or activity of a reporter protein is the signal.)
For the compound `Cc1nocc1-c1ccc2[nH]c([C@@]3(Cc4ccccc4)OC(=O)N([C@H](C)c4ccc(F)cc4)C3=O)nc2c1`, the IC50 turned out to be 3000 nM.
As for `C[C@H](c1ccc(F)cc1)N1C(=O)O[C@](Cc2ccccc2)(c2nc3cc(-c4cc[nH]n4)ccc3[nH]2)C1=O`, the IC50 came out at 2600 nM.
Regarding `C[C@H](c1ccc(F)cc1)N1C(=O)O[C@](Cc2ccccc2)(c2nc3cc(N4CCOCC4)ccc3[nH]2)C1=O`, the IC50 was 5300 nM.
In the case of `C[C@H](c1ccc(F)cc1)N1C(=O)O[C@](Cc2ccccc2)(c2nc3cc(-c4cccnc4)ccc3[nH]2)C1=O`, the IC50 is 2700 nM.

For a further series, the target named is T2, Estrogen receptor (Homo sapiens) (UniProt P03372).
T2 sequence (whole entry): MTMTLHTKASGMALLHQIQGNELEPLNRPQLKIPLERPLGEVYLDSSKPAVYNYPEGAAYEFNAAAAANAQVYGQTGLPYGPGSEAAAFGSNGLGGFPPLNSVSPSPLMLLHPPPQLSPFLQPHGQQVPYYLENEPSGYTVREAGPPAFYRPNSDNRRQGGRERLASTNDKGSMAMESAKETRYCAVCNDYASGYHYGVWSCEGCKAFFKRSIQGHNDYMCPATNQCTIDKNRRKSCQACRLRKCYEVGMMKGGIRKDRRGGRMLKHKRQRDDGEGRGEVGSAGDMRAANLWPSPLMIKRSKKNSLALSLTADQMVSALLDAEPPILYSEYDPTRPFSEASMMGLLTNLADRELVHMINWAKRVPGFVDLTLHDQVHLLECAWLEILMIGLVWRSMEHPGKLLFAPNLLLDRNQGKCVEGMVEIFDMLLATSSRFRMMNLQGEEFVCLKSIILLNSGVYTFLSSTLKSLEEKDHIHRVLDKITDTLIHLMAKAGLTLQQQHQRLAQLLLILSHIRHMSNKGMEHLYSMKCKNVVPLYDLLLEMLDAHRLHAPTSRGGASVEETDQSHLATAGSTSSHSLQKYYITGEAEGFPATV
The experiment in a line: Agonist activity at human estrogen receptor alpha by cell-based assay.
Settings: not given
Turning to `Cc1nocc1-c1ccc2[nH]c([C@@]3(Cc4ccccc4)OC(=O)N([C@H](C)c4ccc(F)cc4)C3=O)nc2c1`, the outcome was inactive.
For the compound `C[C@H](c1ccc(F)cc1)N1C(=O)O[C@](Cc2ccccc2)(c2nc3cc(-c4cc[nH]n4)ccc3[nH]2)C1=O`, the outcome was inactive.
`C[C@H](c1ccc(F)cc1)N1C(=O)O[C@](Cc2ccccc2)(c2nc3cc(N4CCOCC4)ccc3[nH]2)C1=O`: the outcome was inactive.
`C[C@H](c1ccc(F)cc1)N1C(=O)O[C@](Cc2ccccc2)(c2nc3cc(-c4cccnc4)ccc3[nH]2)C1=O`: the result was inactive.

Test system in another series: not listed separately
The series can be described thus: Terminal half life in Wistar han rat at 2 mg/kg, po and 1 mg/kg, iv. Type of series: ADME, organism-based. The conditions noted are these: in vivo, read-out: beta t1/2 (converted). Summed up:
as §1
For `Cc1nocc1-c1ccc2[nH]c([C@@]3(Cc4ccccc4)OC(=O)N([C@H](C)c4ccc(F)cc4)C3=O)nc2c1`, the half-life is 1.2 h.
In the case of `C[C@H](c1ccc(F)cc1)N1C(=O)O[C@](Cc2ccccc2)(c2nc3cc(-c4cc[nH]n4)ccc3[nH]2)C1=O`, the half-life is 1.8 h.
On to `C[C@H](c1ccc(F)cc1)N1C(=O)O[C@](Cc2ccccc2)(c2nc3cc(N4CCOCC4)ccc3[nH]2)C1=O`, for which the half-life was 0.69 h.
With `C[C@H](c1ccc(F)cc1)N1C(=O)O[C@](Cc2ccccc2)(c2nc3cc(-c4cccnc4)ccc3[nH]2)C1=O`, the half-life is 0.94 h.

Test system in another series: not listed separately
The series can be described thus: Plasma clearance in Wistar han rat at 2 mg/kg, po and 1 mg/kg, iv. It counts as ADME, organism-based.
Settings: not given
Put shortly: as §1
The compound `Cc1nocc1-c1ccc2[nH]c([C@@]3(Cc4ccccc4)OC(=O)N([C@H](C)c4ccc(F)cc4)C3=O)nc2c1` displayed a clearance of 20 mL/min/kg.
Regarding `C[C@H](c1ccc(F)cc1)N1C(=O)O[C@](Cc2ccccc2)(c2nc3cc(-c4cc[nH]n4)ccc3[nH]2)C1=O`, the clearance was found to be 19 mL/min/kg.
For the compound `C[C@H](c1ccc(F)cc1)N1C(=O)O[C@](Cc2ccccc2)(c2nc3cc(N4CCOCC4)ccc3[nH]2)C1=O`, the clearance came to 67 mL/min/kg.
`C[C@H](c1ccc(F)cc1)N1C(=O)O[C@](Cc2ccccc2)(c2nc3cc(-c4cccnc4)ccc3[nH]2)C1=O` came in with a clearance of 80 mL/min/kg.

A further series addresses T3, Mineralocorticoid receptor (Homo sapiens) (UniProt P08235).
T3 sequence (whole entry): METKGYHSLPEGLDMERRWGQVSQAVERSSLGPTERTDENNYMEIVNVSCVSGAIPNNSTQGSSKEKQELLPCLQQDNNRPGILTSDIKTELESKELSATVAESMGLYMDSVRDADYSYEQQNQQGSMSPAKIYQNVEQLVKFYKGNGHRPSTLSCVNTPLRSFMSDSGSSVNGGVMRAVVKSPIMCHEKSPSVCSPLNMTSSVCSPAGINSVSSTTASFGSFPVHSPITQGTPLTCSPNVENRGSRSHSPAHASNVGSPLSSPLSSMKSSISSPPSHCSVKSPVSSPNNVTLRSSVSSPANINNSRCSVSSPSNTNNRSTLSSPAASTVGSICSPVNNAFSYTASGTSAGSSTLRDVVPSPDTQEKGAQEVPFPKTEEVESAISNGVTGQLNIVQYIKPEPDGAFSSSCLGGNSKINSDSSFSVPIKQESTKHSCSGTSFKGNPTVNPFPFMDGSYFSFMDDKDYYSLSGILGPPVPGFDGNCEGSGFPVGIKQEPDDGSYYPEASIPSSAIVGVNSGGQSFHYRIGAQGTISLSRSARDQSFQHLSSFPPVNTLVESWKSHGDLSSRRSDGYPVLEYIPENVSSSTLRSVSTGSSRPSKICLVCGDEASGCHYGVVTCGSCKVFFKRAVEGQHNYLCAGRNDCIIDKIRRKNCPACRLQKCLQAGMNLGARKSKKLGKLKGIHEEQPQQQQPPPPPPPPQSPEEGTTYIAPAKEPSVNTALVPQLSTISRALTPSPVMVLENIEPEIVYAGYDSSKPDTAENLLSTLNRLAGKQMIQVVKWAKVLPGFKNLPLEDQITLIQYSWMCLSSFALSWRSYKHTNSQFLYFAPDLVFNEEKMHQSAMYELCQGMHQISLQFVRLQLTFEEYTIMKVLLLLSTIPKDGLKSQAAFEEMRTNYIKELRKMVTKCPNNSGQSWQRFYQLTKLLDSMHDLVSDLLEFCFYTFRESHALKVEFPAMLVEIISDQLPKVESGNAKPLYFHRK
The experiment in a line: Agonist activity at human mineralocorticoid receptor by cell-based assay.
Settings: not given
On to `Cc1nocc1-c1ccc2[nH]c([C@@]3(Cc4ccccc4)OC(=O)N([C@H](C)c4ccc(F)cc4)C3=O)nc2c1`, for which the outcome was inactive.
For `C[C@H](c1ccc(F)cc1)N1C(=O)O[C@](Cc2ccccc2)(c2nc3cc(-c4cc[nH]n4)ccc3[nH]2)C1=O`, the result was inactive.
For the compound `C[C@H](c1ccc(F)cc1)N1C(=O)O[C@](Cc2ccccc2)(c2nc3cc(N4CCOCC4)ccc3[nH]2)C1=O`, the outcome was inactive.
For the compound `C[C@H](c1ccc(F)cc1)N1C(=O)O[C@](Cc2ccccc2)(c2nc3cc(-c4cccnc4)ccc3[nH]2)C1=O`, the outcome was inactive.

A further series deals with T4, Progesterone receptor (Homo sapiens, UniProt P06401).
T4 sequence (P06401 whole entry): T1 sequence (whole entry)
The experiment in a line: Antagonist activity at human progesterone receptor beta expressed in human U2OS cells assessed as inhibition of D(-)-norgestrel-induced protein interaction with steroid receptor co-activator peptide after overnight incubation by beta-galactosidase reporter gene assay. Type of series: cell-based.
Settings: not given
For the compound `Cc1nocc1-c1ccc2[nH]c([C@@]3(Cc4ccccc4)OC(=O)N([C@H](C)c4ccc(F)cc4)C3=O)nc2c1`, the IC50 was determined as 2800 nM.
In the case of `C[C@H](c1ccc(F)cc1)N1C(=O)O[C@](Cc2ccccc2)(c2nc3cc(-c4cc[nH]n4)ccc3[nH]2)C1=O`, the IC50 turned out to be 2900 nM.
For `C[C@H](c1ccc(F)cc1)N1C(=O)O[C@](Cc2ccccc2)(c2nc3cc(N4CCOCC4)ccc3[nH]2)C1=O`, the IC50 turned out to be 1900 nM.
Take `C[C@H](c1ccc(F)cc1)N1C(=O)O[C@](Cc2ccccc2)(c2nc3cc(-c4cccnc4)ccc3[nH]2)C1=O`: the IC50 came out at 2900 nM.
